Measurements published in ChEMBL document CHEMBL1155146, “Diphenyl furans and aza analogs: effects of structural modification on in vitro activity, DNA binding, and accumulation and distribution in trypanosomes” (Antimicrob Agents Chemother, 2007).

Experiments:
[1] = Binding affinity to poly(dA).poly(dT) assessed as increase in melting temperature
How it was run: (§1)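 UV thermal melting in MES buffer (0.01 M MES, 0.1 M NaCl, 0.001 M EDTA, pH 6.2), heated at 0.5°C/min. Oligomer duplex at 1 x 10^-6 M duplex with 1:1 compound:duplex. Poly(dA)·poly(dT) at 5 x 10^-5 M base pairs with 0.6 compound:bp. Tm taken from the first-derivative maximum of absorbance vs temperature. ΔTm = Tm(complex) − Tm(DNA).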

[2] = tested on: Trypanosoma brucei brucei; assay: Antitrypanosomal activity against Trypanosoma brucei brucei S427 after 72 hrs; type: functional, organism-based; settings: S427, 72 h
[3] = tested on: Trypanosoma brucei rhodesiense; assay: Antitrypanosomal activity against Trypanosoma brucei rhodesiense STIB900 after 72 hrs; type: functional, organism-based; settings: STIB900, 72 h
[4] = tested on: Trypanosoma brucei brucei; assay: Drug level in Trypanosoma brucei brucei S427 at 7.5 uM after 8 hrs; type: ADME, organism-based
How it was run: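 About 10^6 trypanosomes incubated with 7.5 µM diamidine for 1 to 8 h. Intracellular concentration measured by HPLC (fluorescence detection at excitation/emission maxima, formate buffer/acetonitrile gradient, reversed-phase column) or LC/MS. Reported as mean ± standard error.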

[5] = Binding affinity at d(CGCGAATTCGCG) synthetic oligomer duplex assessed as increase in melting temperature; how it was run: as §1
[6] = tested on: Trypanosoma brucei brucei; assay: Drug level in Trypanosoma brucei brucei S427 at 7.5 uM after 24 hrs; type: ADME, organism-based

With N=C(NC1CCCC1)c1ccc(-c2ccc(-c3ccc(C(=N)NC4CCCC4)cc3)o2)cc1 the ΔTm [1] was 27 °C, the IC50 [2] was 0.1 µM and the IC50 [3] was 0.06 µM. It also gave a Drug uptake [4] of 30 mM and a ΔTm [5] of 16 °C.
With N=C(N)c1ccc(-c2coc(-c3ccc(C(=N)N)cc3)c2)cc1 the ΔTm [1] was 17.1 °C, the IC50 [2] was 0.0021 µM and the IC50 [3] was 0.0017 µM. For the same compound, the Drug uptake [4] was 30 mM and the ΔTm [5] was 10.4 °C.
For N=C(N)c1ccc(-c2ccc(-c3ccc(C(=N)N)cc3)o2)cc1 [FURAMIDINE], the ΔTm [1] was 26.2 °C, the IC50 [2] was 0.007 µM and the Drug uptake [4] was 4.5 mM. For the same compound, the ΔTm [5] was 8.9 °C and the Drug uptake [6] was 12 mM.
Work on N=C(N)c1ccc(Cc2ccc(-c3ccc(C(=N)N)cn3)o2)cc1 yielded a ΔTm [1] of 3.1 °C, an IC50 [2] of 0.314 µM and an IC50 [3] of 0.147 µM. The ΔTm [5] was 0.4 °C.
For N=C(N)c1ccc(-c2ccc(-c3ccc(C(=N)N)cc3F)o2)c(F)c1, the ΔTm [1] was 15.2 °C, the IC50 [2] was 0.0148 µM and the IC50 [3] was 0.008 µM. The ΔTm [5] was 8.2 °C.
With N=C(N)c1ccc(-c2ccc(-c3ccc(C(=N)N)nc3)o2)cc1 the ΔTm [1] was 23.3 °C, the IC50 [2] was 0.0033 µM and the IC50 [3] was 0.0021 µM. It also gave a Drug uptake [4] of 9.3 mM and a ΔTm [5] of 10.4 °C.
With c1cc(-c2ccc(-c3ccc(C4=NCCN4)cc3)o2)ccc1C1=NCCN1 the ΔTm [1] was 19.3 °C, the IC50 [2] was 0.251 µM and the IC50 [3] was 0.245 µM. For the same compound, the ΔTm [5] was 11 °C.
N=C(N)c1ccc(-c2ccc(-c3ccc(C(=N)N)cn3)o2)cc1 gave a ΔTm [1] of 20 °C, an IC50 [2] of 0.0034 µM and a Drug uptake [4] of 1 mM. The ΔTm [5] was 11.2 °C and the Drug uptake [6] was 3 mM.
In the case of N=C(NC1CCCCC1)c1ccc(-c2ccc(-c3ccc(C(=N)NC4CCCCC4)cc3)o2)cc1, the ΔTm [1] is reported as 27 °C, the IC50 [2] is reported as 0.121 µM and the IC50 [3] is reported as 0.068 µM. For the same compound, the Drug uptake [4] was 30 mM and the ΔTm [5] was 16.8 °C.
Work on c1cc(-c2ccc(-c3ccc(C4=NCCCN4)cc3)o2)ccc1C1=NCCCN1 yielded a ΔTm [1] of 27 °C, an IC50 [2] of 0.26 µM and an IC50 [3] of 0.033 µM. It also gave a ΔTm [5] of 15.1 °C.
With Cc1cc(C(=N)N)ccc1-c1ccc(-c2ccc(C(=N)N)cn2)o1 the ΔTm [1] was 16.7 °C, the IC50 [2] was 0.01 µM and the IC50 [3] was 0.0097 µM. It also gave a ΔTm [5] of 10.6 °C.
N=C(N)c1ccc(-c2ccc(-c3ccc(C(=N)N)cn3)o2)nc1 gave a ΔTm [1] of 16 °C, an IC50 [2] of 0.013 µM and an IC50 [3] of 0.019 µM. For the same compound, the ΔTm [5] was 8.4 °C.
Work on N=C(N)c1ccc(-c2ccc(-c3ccc(C(=N)N)cc3O)o2)nc1 yielded a ΔTm [1] of 16.4 °C, an IC50 [2] of 0.032 µM and an IC50 [3] of 0.032 µM. It also gave a ΔTm [5] of 10.4 °C.
